# Laboratory results: ChEMBL document CHEMBL4616646, “Synthesis and Cytotoxicity Studies of Stilbene Long-Chain Fatty Acid Conjugates” (J Nat Prod, 2020)
# Legend:
# HEK293 = assay: Cytotoxicity against HEK293 cells after 68 hrs by MTT assay; format: cell-based; details: Homo sapiens, HEK293, 68 h
# Outline: (§1)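 Cells grown in DMEM with 10% FBS and 1% P/S at 37 °C under 5% CO₂, trypsinized and seeded at ~5 × 10⁴ cells per well. Test drugs added after attachment at 0.1 to 100 μM. After 68 h, MTT (4 mg/mL) added for 4 h, supernatant discarded, formazan dissolved in DMSO, absorbance read at 570 nm. IC50 taken as concentration giving ~50% survival; mean ± SD of three independent experiments.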
# MCF7 = assay: Cytotoxicity against human MCF7 cells after 68 hrs by MTT assay; format: functional, cell-based; details: MCF7, 68 h; outline: as §1
# KB 3-1 = assay: Cytotoxicity against human KB3-1 cells after 68 hrs by MTT assay; format: functional, cell-based; details: KB 3-1, 68 h; outline: as §1
# NCI-H460 = assay: Cytotoxicity against human NCI-H460 cells after 68 hrs by MTT assay; format: functional, cell-based; details: NCI-H460, 68 h; outline: as §1
SMILES,IC50 (HEK293) [nM],IC50 (MCF7) [nM],IC50 (KB 3-1) [nM],IC50 (NCI-H460) [nM]
CCCCCCCC/C=C\CCCCCCCC(=O)Oc1cc(/C=C\c2cc(OC)c(OC)c(OC)c2)ccc1OC,30,> 10000,30,310
CCCCC/C=C\C/C=C\CCCCCCCC(=O)Oc1cc(/C=C\c2cc(OC)c(OC)c(OC)c2)ccc1OC,20,> 10000,20,20
COc1cc2c(c(OC)c1OC)-c1ccc(OC)c(=O)cc1[C@@H](NC(C)=O)CC2 [COLCHICINE],20,60,20,60
CC/C=C\C/C=C\C/C=C\CCCCCCCC(=O)Oc1cc(/C=C/c2cc(OC)c(OC)c(OC)c2)ccc1OC,2400,> 10000,2400,> 10000
CCCCCCCC/C=C\CCCCCCCC(=O)Oc1ccc(/C=C/c2cc(OC)c(OC)c(OC)c2)cc1OC,> 100000,> 100000,> 100000,> 100000
CC/C=C\C/C=C\C/C=C\CCCCCCCC(=O)Oc1ccc(/C=C/c2cc(OC)c(OC)c(OC)c2)cc1OC,> 100000,> 100000,> 100000,> 100000
CCCCC/C=C\C/C=C\CCCCCCCC(=O)Oc1ccc(/C=C/c2cc(OC)c(OC)c(OC)c2)cc1OC,> 100000,> 100000,> 100000,> 100000
CCCCCCCCCCCCCCCCCC(=O)Oc1cc(/C=C\c2cc(OC)c(OC)c(OC)c2)ccc1OC,30,240,30,30
CCCCCCCCCCCCCCCCCC(=O)Oc1ccc(/C=C\c2cc(OC)c(OC)c(OC)c2)cc1OC,3900,7700,3100,> 10000
COc1ccc(/C=C\c2cc(OC)c(OC)c(OC)c2)cc1O [COMBRETASTATIN A4],10,90,10,10
CCCCCCCCCCCCCCCCCC(=O)Oc1cc(/C=C/c2cc(OC)c(OC)c(OC)c2)ccc1OC,2900,> 10000,> 10000,> 10000
CCCCC/C=C\C/C=C\CCCCCCCC(=O)Oc1cc(/C=C/c2cc(OC)c(OC)c(OC)c2)ccc1OC,2600,> 10000,4900,2400
CCCCCCCCCCCCCCCCCC(=O)Oc1ccc(/C=C/c2cc(OC)c(OC)c(OC)c2)cc1OC,> 100000,> 100000,> 100000,> 100000
CC/C=C\C/C=C\C/C=C\CCCCCCCC(=O)Oc1cc(/C=C\c2cc(OC)c(OC)c(OC)c2)ccc1OC,23,> 10000,30,10
COc1ccc(/C=C/c2cc(OC)c(OC)c(OC)c2)cc1O [E-COMBRETASTATIN A-4],200,110,100,250
